# ChEMBL document CHEMBL3792272, “Discovery of Potent and Orally Active Lipoprotein-Associated Phospholipase A2 (Lp-PLA2) Inhibitors as a Potential Therapy for Diabetic Macular Edema” (J Med Chem, 2016)
# Legend:
# Format in all cases: ADME, organism-based
# [1] = AUC (0 to 24 hrs) in Sprague-Dawley rat at 10 mg/kg, iv after 5 mins to 24 hrs by LC-MS/MS analysis; design: time < 24 hr, dose 10 mg/kg, route intravenous; conditions: in vivo
# How it was run: (§1)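 Male SD rats, n=5 per group, single iv bolus: 5 mg/kg in 5% DMSO/5% Tween-80 in saline, or 10 mg/kg tartrate salt in water. Plasma sampled predose and at 5, 15, 30 min and 1, 3, 5, 7, 24 h. Drug measured by LC-MS. Parameters by noncompartmental analysis of mean concentrations.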
# [2] = Volume of distribution at steady state in Sprague-Dawley rat at 10 mg/kg, iv after 5 mins to 24 hrs by LC-MS/MS analysis; conditions: in vivo, read-out: Vdss; how it was run: as §1
# [3] = AUC (0 to 24 hrs) in Sprague-Dawley rat at 50 mg/kg, po after 0.5 to 24 hrs by LC-MS/MS analysis; design: time < 24 hr, dose 50 mg/kg, route oral; conditions: in vivo
# [4] = Cmax in Sprague-Dawley rat at 50 mg/kg, po after 0.5 to 24 hrs by LC-MS/MS analysis; design: dose 50 mg/kg, route oral; conditions: in vivo
# [5] = Tmax in Sprague-Dawley rat at 50 mg/kg, po after 0.5 to 24 hrs by LC-MS/MS analysis; conditions: in vivo
smiles,measurement,setting,value
CCN(CC)CCN(Cc1ccc(-c2ccc(C(F)(F)F)cc2)cc1)C(=O)Cn1c(SCc2ccc(F)cc2)nc(=O)c2c1CCC2 [DARAPLADIB],AUC(0-t) at 24 h,[1],1200 ng·h/mL
same,Vd,[2],34.4 L/kg
same,AUC(0-t) at 24 h,[3],1300 ng·h/mL
same,Cmax,[4],115 ng/mL
same,Tmax,[5],4.2 h
